From ChEMBL document CHEMBL1649241, “Antimalarial activity of simalikalactone E, a new quassinoid from Quassia amara L. (Simaroubaceae)” (Antimicrob Agents Chemother, 2009)

Key:
Plasmodium yoelii yoelii = assay: Antiplasmodial activity against Plasmodium yoelii yoelii infected in po dosed rodents; type: functional
THP-1 = assay: Cytotoxicity against human THP1 cells assessed as incorporation of [3H]hypoxanthine after 48 hrs; type: cell-based; conditions: thp-1, 48 h
Method in brief: (§1)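 Vero, MCF7 and THP1 cells were grown under the P. falciparum culture conditions, except that 10% fetal calf serum replaced 5% human serum. Cells were incubated 48 h with serial drug dilutions. Growth was measured by [3H]hypoxanthine incorporation relative to untreated controls. IC50 is the mean ± SEM of ≥3 independent experiments.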

MCF7 = assay: Cytotoxicity against human MCF7 cells assessed as incorporation of [3H]hypoxanthine after 48 hrs; type: cell-based; conditions: mcf7, 48 h; method in brief: as §1
Vero = assay: Cytotoxicity against african green monkey Vero cells assessed as incorporation of [3H]hypoxanthine after 48 hrs; type: cell-based; conditions: chlorocebus sabaeus; method in brief: as §1
Plasmodium berghei = assay: Antiplasmodial activity against Plasmodium berghei infected in ip dosed mouse; type: functional
[1] = tested on: Plasmodium vinckei petteri; assay: Antiplasmodial activity against Plasmodium vinckei petteri infected in po dosed CD mouse assessed as mean survival time at 5 mg/kg/day, ip for 4 days measured upto day 21 post-infection; type: functional
Method in brief: (§2)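 Female CD mice were infected with 10^6 P. vinckei petteri-infected erythrocytes and dosed i.p. or p.o. on days 0–3, five per group. Survival was followed to day 21. Mean survival time is the area under the Kaplan–Meier survivor function. Where mice survived, an extended mean was obtained by exponential extension of the survivor function to zero. Comparisons used the log rank test.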

[2] = tested on: Plasmodium vinckei petteri; assay: Antiplasmodial activity against Plasmodium vinckei petteri infected in po dosed CD mouse assessed as mean survival time at 0.5 mg/kg/day, ip for 4 days measured upto day 21 post-infection; type: functional; method in brief: as §2
[3] = tested on: Plasmodium vinckei petteri; assay: Antiplasmodial activity against Plasmodium vinckei petteri infected in po dosed CD mouse assessed as extended mean survival time at 0.5 mg/kg/day, ip for 4 days; type: functional; method in brief: as §2
[4] = tested on: Plasmodium vinckei petteri; assay: Antiplasmodial activity against Plasmodium vinckei petteri infected in po dosed CD mouse assessed as extended mean survival time at 1 mg/kg/day, ip for 4 days; type: functional; method in brief: as §2
[5] = tested on: Plasmodium vinckei petteri; assay: Antiplasmodial activity against Plasmodium vinckei petteri infected in ip dosed CD mouse assessed as suppression of parasitemia measured on day 5 post-infection by Giemsa staining; type: functional; conditions: 120 h
Method in brief: (§3)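 Four-day suppressive test in female CD mice (20 ± 2 g) infected with 10^6 P. vinckei petteri-infected erythrocytes on day 0. Groups of five were dosed i.p. (DMSO vehicle) or p.o. (carboxymethylcellulose vehicle) on days 0–3 at 0.5–20 mg/kg/day. Parasitemia was read from Giemsa-stained tail-blood smears (≥5,000 erythrocytes). % inhibition = (control − treated parasitemia)/control × 100.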

Plasmodium falciparum [6] = assay: Antiplasmodial activity against Plasmodium falciparum W2 gametocytes assessed as suppression of parasitemia […] by Giemsa staining; type: functional, organism-based
Method in brief: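 W2 gametocytogenesis was induced on day 0 by a modified Ifediba–Vanderberg method, with N-acetylglucosamine added on day 10. Increasing compound dilutions were added on day 13. On day 15, Giemsa-stained thin smears were counted (≥10,000 erythrocytes each) to estimate gametocytemia against untreated and reference-drug controls. IC50 is the mean ± SEM of ≥3 independent experiments.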

[7] = tested on: Plasmodium vinckei petteri; assay: Antiplasmodial activity against Plasmodium vinckei petteri infected in po dosed CD mouse assessed as mean survival time at 1 mg/kg/day, ip for 4 days measured upto day 21 post-infection; type: functional; method in brief: as §2
[8] = tested on: Plasmodium vinckei petteri; assay: Antiplasmodial activity against Plasmodium vinckei petteri infected in po dosed CD mouse assessed as suppression of parasitemia measured on day 5 post-infection by Giemsa staining; type: functional; conditions: 120 h; method in brief: as §3
[9] = tested on: Plasmodium vinckei petteri; assay: Antiplasmodial activity against Plasmodium vinckei petteri infected in po dosed CD mouse assessed as mean survival time at 1 mg/kg/day, po for 4 days measured upto day 21 post-infection; type: functional; method in brief: as §2
[10] = tested on: Plasmodium vinckei petteri; assay: Antiplasmodial activity against Plasmodium vinckei petteri infected in CD mouse assessed as suppression of parasitemia at 1 mg/kg/day, po measured on day 5 post-infection by Giemsa staining; type: functional; conditions: 120 h; method in brief: as §3
[11] = tested on: Plasmodium vinckei petteri; assay: Antiplasmodial activity against Plasmodium vinckei petteri infected in CD mouse assessed as suppression of parasitemia at 1 mg/kg/day, ip measured on day 5 post-infection by Giemsa staining; type: functional; conditions: 120 h, route intraperitoneal; method in brief: as §3
[12] = tested on: Plasmodium vinckei petteri; assay: Antiplasmodial activity against Plasmodium vinckei petteri infected in CD mouse assessed as suppression of parasitemia at 20 mg/kg/day, po measured on day 5 post-infection by Giemsa staining; type: functional; conditions: 120 h; method in brief: as §3
[13] = tested on: Plasmodium vinckei petteri; assay: Antiplasmodial activity against Plasmodium vinckei petteri infected in po dosed CD mouse assessed as extended mean survival time at 1 mg/kg/day, po for 4 days measured upto day 21 post-infection; type: functional; method in brief: as §2
[14] = tested on: Plasmodium vinckei petteri; assay: Antiplasmodial activity against Plasmodium vinckei petteri infected in CD mouse assessed as suppression of parasitemia at 10 mg/kg/day, po measured on day 5 post-infection by Giemsa staining; type: functional; conditions: 120 h; method in brief: as §3
[15] = tested on: Plasmodium vinckei petteri; assay: Antiplasmodial activity against Plasmodium vinckei petteri infected in po dosed CD mouse assessed as mean survival time at 10 mg/kg/day, po for 4 days measured upto day 21 post-infection; type: functional; method in brief: as §2
[16] = tested on: Plasmodium vinckei petteri; assay: Antiplasmodial activity against Plasmodium vinckei petteri infected in po dosed CD mouse assessed as extended mean survival time at 20 mg/kg/day, po for 4 days; type: functional; method in brief: as §2
[17] = tested on: Plasmodium vinckei petteri; assay: Antiplasmodial activity against Plasmodium vinckei petteri infected in po dosed CD mouse assessed as extended mean survival time at 5 mg/kg/day, ip for 4 days; type: functional; method in brief: as §2
[18] = tested on: Plasmodium vinckei petteri; assay: Antiplasmodial activity against Plasmodium vinckei petteri infected in CD mouse assessed as suppression of parasitemia at 5 mg/kg/day, ip measured on day 5 post-infection by Giemsa staining; type: functional; conditions: 120 h, route intraperitoneal; method in brief: as §3
[19] = tested on: Plasmodium vinckei petteri; assay: Antiplasmodial activity against Plasmodium vinckei petteri infected in po dosed CD mouse assessed as extended mean survival time at 10 mg/kg/day, po for 4 days; type: functional; method in brief: as §2
[20] = tested on: Plasmodium vinckei petteri; assay: Antiplasmodial activity against Plasmodium vinckei petteri infected in CD mouse assessed as suppression of parasitemia at 0.5 mg/kg/day, ip measured on day 5 post-infection by Giemsa staining; type: functional; conditions: 120 h, route intraperitoneal; method in brief: as §3
Plasmodium falciparum [21] = assay: Antiplasmodial activity against Plasmodium falciparum FcB1/Columbia assessed as suppression of parasitemia after 4 hrs by Giemsa staining; type: functional, organism-based
Method in brief: (§4)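 Asexual blood-stage P. falciparum growth inhibition, run by a modified Desjardins method. Parasites were grown by a modified Trager–Jensen culture and synchronized by magnetic enrichment plus 5% D-sorbitol lysis. F32 is chloroquine-sensitive; FcB1 and W2 are chloroquine-resistant. IC50 is the mean ± SEM of at least three independent experiments.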

Plasmodium falciparum [22] = assay: Antiplasmodial activity against Plasmodium falciparum F32 assessed as suppression of parasitemia after 4 hrs by Giemsa staining; type: functional, organism-based; conditions: F32, 4 h; method in brief: as §4
Plasmodium falciparum [23] = assay: Antiplasmodial activity against Plasmodium falciparum W2 assessed as suppression of parasitemia after 4 hrs by Giemsa staining; type: functional, organism-based; conditions: W2, 4 h; method in brief: as §4
[24] = tested on: Plasmodium vinckei petteri; assay: Antiplasmodial activity against Plasmodium vinckei petteri infected in CD mouse assessed as suppression of parasitemia at 10 mg/kg/day, ip measured on day 5 post-infection by Giemsa staining; type: functional; conditions: 120 h, route intraperitoneal
Method in brief: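 Four-day suppressive test in female CD mice (20 ± 2 g) infected on day 0 with P. vinckei petteri-infected red blood cells in RPMI. Groups of five treated i.p. once daily, days 0–3; DMSO-only mice were the i.p. control. Parasitemia was counted on Giemsa-stained tail-blood smears (at least 5,000 erythrocytes). Inhibition % = (control − treated parasitemia)/control × 100.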

[25] = tested on: Plasmodium vinckei petteri; assay: Antiplasmodial activity against Plasmodium vinckei petteri infected in po dosed CD mouse assessed as mean survival time at 10 mg/kg/day, ip for 4 days measured upto day 21 post-infection; type: functional; method in brief: as §2
[26] = tested on: Plasmodium vinckei petteri; assay: Antiplasmodial activity against Plasmodium vinckei petteri infected in po dosed CD mouse assessed as extended mean survival time at 10 mg/kg/day, ip for 4 days; type: functional; method in brief: as §2

Structure (SMILES): CC[C@@H](C)C(=O)O[C@H]1C(=O)O[C@@H]2C[C@H]3C(C)=CC(=O)[C@@H](O)[C@]3(C)[C@H]3[C@@H](O)[C@H](O)[C@]4(C)OC[C@]32[C@@H]14 [SIMALIKALACTONE D]
- ED50 (Plasmodium yoelii yoelii): 3.7 mg/kg/day
- Activity (THP-1): < 2 nM
- Activity (MCF7): < 20 nM
- Activity (Vero): 0.058 µM
- ED50 (Plasmodium berghei): 0.2 mg/kg/day

Structure (SMILES): CC[C@H](C)C(=O)O[C@@H]1[C@H]2C(C)=CC(=O)[C@@H](O)[C@]2(C)[C@H]2[C@@H](O)[C@H](O)[C@@]3(C)OC[C@@]24[C@@H]1OC(=O)[C@H](OC(=O)[C@@H](C)CC)[C@@H]34 [SIMALIKALACTONE E]
- MST [1]: 11.4 days
- MST [2]: 16.4 days
- Activity (THP-1): 33 nM
- MST [3]: 41.07 days
- MST [4]: 93.89 days
- ED50 [5]: 0.5 mg/kg/day
- IC50 (Plasmodium falciparum [6]): 1.12 µM
- Activity (MCF7): 47 nM
- Activity (Vero): 6.574 µM
- MST [7]: 18.6 days
- ED50 ([7]; Plasmodium vinckei): 3 mg/kg/day
- ED50 [8]: 1 mg/kg/day
- MST [9]: 11 days
- inhibition in vivo at 1 mg/kg/day [10]: 55%
- inhibition in vivo at 1 mg/kg/day [11]: 98%
- inhibition in vivo at 20 mg/kg/day [12]: 100%
- MST [13]: 13.61 days
- inhibition in vivo at 10 mg/kg/day [14]: 95%
- MST [15]: 12.4 days
- MST [16]: 16.41 days
- MST [17]: 20.57 days
- inhibition in vivo at 5 mg/kg/day [18]: 100%
- MST [19]: 15.01 days
- inhibition in vivo at 0.5 mg/kg/day [20]: 59%

Structure (SMILES): COc1cc(NC(C)CCCN)c2ncccc2c1 (stereo not drawn) [PRIMAQUINE]
- IC50 (Plasmodium falciparum [6]): 8.9 µM
- IC50 (Plasmodium falciparum [21]): 8.9 µM
- Activity (Vero): 340 µM
- IC50 (Plasmodium falciparum [22]): 6.17 µM
- IC50 (Plasmodium falciparum [23]): 7.14 µM

Structure (SMILES): CCN(CC)CCCC(C)Nc1ccnc2cc(Cl)ccc12 (stereo not drawn) [CHLOROQUINE]
- MST [1]: 12.8 days
- Activity (THP-1): > 500 nM
- inhibition in vivo at 10 mg/kg/day [24]: 100%
- MST [25]: 19.2 days
- Activity (MCF7): > 500 nM
- MST [26]: 43.87 days
- Activity (Vero): > 0.5 µM
- inhibition in vivo at 1 mg/kg/day [11]: ≤ 0%
- inhibition in vivo at 5 mg/kg/day [18]: 100%
